Laboratory results from ChEMBL document CHEMBL2046305, “Discovery of selective menaquinone biosynthesis inhibitors against Mycobacterium tuberculosis” (J Med Chem, 2012).
pIC50: −log10 of the molar value. ≈ marks a conversion by molar mass, not a printed value. Calls of active or inactive are those of the source. The rule behind the calls is not given here.

Key:
[1] = tested on: Mycobacterium tuberculosis; assay: Antibacterial activity against Mycobacterium tuberculosis H37Rv ATCC 27294 by microplate alamar blue assay; format: functional
How it was run: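 Colorimetric microplate assay run under aerobic conditions; growth scored by the colour change of resazurin. Compounds showing at least 90% inhibition in a preliminary screen were retested at lower concentrations to give the MIC.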

[2] = tested on: Escherichia coli; assay: Growth inhibition of Escherichia coli Seattle ATCC 25922 at 5 to 10 ug/ml by microplate alamar blue assay; format: functional, organism-based
[3] = tested on: Mycobacterium tuberculosis; assay: Inhibition of Mycobacterium tuberculosis MenA using [3H]farnesyl and DHNA as substrate at 100 uM after 2 hrs
How it was run: (§1)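 Membrane fraction from mid-log cultures in 7H9/OADC, washed in saline, sonicated in MOPS pH 8/sucrose/MgCl2/2-mercaptoethanol buffer, spun 15,000 g then 200,000 g; the fraction was the enzyme source. DHNA (500 μM stock), MgCl2, 0.1% CHAPS, Tris pH 8, farnesyl diphosphate (200 μM stock) and inhibitor, 2 h at 37 °C. Quenched with 0.1 M AcOH/MeOH, extracted with hexanes, DMMK measured.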

[4] = tested on: Staphylococcus aureus; assay: Antibacterial activity against Staphylococcus aureus Seattle 1945 ATCC 25923 by agar plate diffusion method; format: functional
[5] = tested on: Staphylococcus aureus; assay: Inhibition of Staphylococcus aureus MenA using [3H]farnesyl and DHNA as substrate at 100 uM after 2 hrs; how it was run: as §1
[6] = Inhibition of Mycobacterium tuberculosis MenA using [3H]farnesyl and DHNA as substrate after 2 hrs; how it was run: as §1
[7] = tested on: Escherichia coli; assay: Growth inhibition of Escherichia coli Seattle ATCC 25922 at 5 to 10 ug/ml by microplate alamar blue assay in presence of 50 uM VK2; format: functional, organism-based
How it was run: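 E. coli grown with inhibitor under anaerobic conditions; rescue tested by supplementing with menaquinone (VK2, 50 μM).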

[8] = tested on: Mycobacterium tuberculosis; assay: Antibacterial activity against non-replicating Mycobacterium tuberculosis H37Rv ATCC 27294 by low oxygen recovery assay; format: functional

Compound | MIC [1] [µg/mL] | growth inhibition (GI) [2] | inhibition [3] | MIC [4] [µg/mL] | inhibition [5] | pIC50 [6] | growth inhibition (GI) [7] | MIC [8] [µg/mL]
COc1ccc(CCN[C@H](CO)c2cccc(COc3cccc(C(=O)c4ccc(Cl)cc4)c3)c2)cc1 | 12.5 (≈ 24.2 µM) | Active | Active | > 60 | inactive | 4.77 | inactive | 3 (≈ 5.81 µM)
CCCCCC[C@@H](O)CN1CCC(COc2ccc(C(=O)c3ccc(Cl)cc3)c(Cl)c2)CC1 | 6.25 (≈ 12.7 µM) | Active | Active | > 60 | inactive | 5.02 | inactive | 5.2 (≈ 10.6 µM)
COc1ccc(CCN[C@@H](CO)c2cccc(COc3cccc(C(=O)c4ccc(Cl)cc4)c3)c2)cc1 | 12.5 (≈ 24.2 µM) | Active | Active | > 60 | inactive | 4.85 | inactive | 3 (≈ 5.81 µM)
CCCC[C@H](O)CN1CCC(COc2cccc(C(=O)c3ccc(Cl)cc3)c2)CC1 | 12.5 (≈ 29.1 µM) | Active | Active | > 60 | inactive | 5.12 | inactive | 5.59 (≈ 13 µM)
CCCCCC[C@@H](CN1CCC(COc2ccc(/C(=N\OC)c3ccc(Cl)cc3)c(Cl)c2)CC1)OC(N)=O | 1.5 (≈ 2.66 µM) | Active | Active | > 60 | inactive | 5.82 | inactive | 1.4 (≈ 2.48 µM)
CCCC[C@@H](O)CN1CCC(COc2cccc(C(=O)c3ccc(Cl)cc3)c2)CC1 | 6.2 (≈ 14.4 µM) | Active | Active | > 60 | inactive | 4.77 | inactive | 4.91 (≈ 11.4 µM)
CCCCCCC[C@H](O)c1cccc(CN2CCC(COc3ccc(C(=O)c4ccc(Cl)cc4)c(Cl)c3)CC2)c1 | 12.5 (≈ 21.5 µM) | Active | Active | > 60 | inactive | 4.82 | inactive | 1.88 (≈ 3.23 µM)
NNC(=O)c1ccncc1 [ISONIAZID] | 0.03 (≈ 0.219 µM) | – | – | – | – | – | – | > 128
CCCCCCC[C@H](OC(N)=O)c1cccc(CN2CCC(COc3cccc(C(=O)c4ccc(Cl)cc4)c3)CC2)c1 | 12.5 (≈ 21.1 µM) | Active | Active | > 60 | inactive | 4.70 | inactive | 4.93 (≈ 8.34 µM)
CCCCCCC[C@@H](O)c1cccc(CN2CCC(COc3cccc(C(=O)c4ccc(Cl)cc4)c3)CC2)c1 | 12.5 (≈ 22.8 µM) | Active | Active | > 60 | inactive | 4.70 | inactive | 1.46 (≈ 2.66 µM)
CCCCCCC[C@H](O)c1cccc(CN2CCC(COc3cccc(C(=O)c4ccc(Cl)cc4)c3)CC2)c1 | 12.5 (≈ 22.8 µM) | Active | Active | > 60 | inactive | 4.60 | inactive | 1.88 (≈ 3.43 µM)
CCCCC(CN1CCC(COc2ccc(C(=O)c3ccc(Cl)cc3)c(Cl)c2)CC1)OC(N)=O (racemic) | 3.25 (≈ 6.4 µM) | Active | Active | > 60 | inactive | 5.12 | inactive | 2.83 (≈ 5.58 µM)
CCCCCCC[C@H](OC(N)=O)c1cccc(CN2CCC(COc3ccc(C(=O)c4ccc(Cl)cc4)c(Cl)c3)CC2)c1 | 12.5 (≈ 20 µM) | Active | Active | > 60 | inactive | 4.70 | inactive | 2.93 (≈ 4.68 µM)
CCCCCC[C@H](O)CN1CCC(COc2ccc(C(=O)c3ccc(Cl)cc3)c(Cl)c2)CC1 | 1.5 (≈ 3.05 µM) | Active | Active | > 60 | inactive | 5.46 | inactive | 1.43 (≈ 2.9 µM)
CCCCCCC[C@@H](OC(N)=O)c1cccc(CN2CCC(COc3cccc(C(=O)c4ccc(Cl)cc4)c3)CC2)c1 | 12.5 (≈ 21.1 µM) | Active | Active | > 60 | inactive | 4.82 | inactive | 4.93 (≈ 8.34 µM)
CCCCCCC[C@@H](O)c1cccc(CN2CCC(COc3ccc(/C(=N\OC)c4ccc(Cl)cc4)c(Cl)c3)CC2)c1 | 12.5 (≈ 20.4 µM) | Active | Active | > 60 | inactive | 4.82 | inactive | 5.54 (≈ 9.06 µM)
CCCC[C@H](O)CN1CCC(COc2ccc(C(=O)c3ccc(Cl)cc3)c(Cl)c2)CC1 | 1.5 (≈ 3.23 µM) | Active | Active | > 60 | inactive | 5.35 | inactive | 1.43 (≈ 3.08 µM)
CCCCCCC[C@H](O)c1cccc(CN2CCC(COc3ccc(/C(=N\OC)c4ccc(Cl)cc4)c(Cl)c3)CC2)c1 | 12.5 (≈ 20.4 µM) | Active | Active | > 60 | inactive | 4.70 | inactive | 5.54 (≈ 9.06 µM)
CCCCCCC[C@@H](O)c1cccc(CN2CCC(COc3ccc(C(=O)c4ccc(Cl)cc4)c(Cl)c3)CC2)c1 | 12.5 (≈ 21.5 µM) | Active | Active | > 60 | inactive | 4.82 | inactive | 1.46 (≈ 2.51 µM)
CCCCCC[C@H](O)CN1CCC(COc2cccc(C(=O)c3ccc(Cl)cc3)c2)CC1 | 12.5 (≈ 27.3 µM) | Active | Active | > 60 | inactive | 4.80 | inactive | 4.91 (≈ 10.7 µM)
CCCCCCC[C@@H](OC(N)=O)c1cccc(CN2CCC(COc3ccc(C(=O)c4ccc(Cl)cc4)c(Cl)c3)CC2)c1 | 12.5 (≈ 20 µM) | Active | Active | > 60 | inactive | 4.70 | inactive | 4.93 (≈ 7.88 µM)
CO[C@H]1/C=C/O[C@@]2(C)Oc3c(C)c(O)c4c(O)c(c(/C=N/N5CCN(C)CC5)c(O)c4c3C2=O)NC(=O)/C(C)=C\C=C\[C@H](C)[C@H](O)[C@@H](C)[C@@H](O)[C@@H](C)[C@H](OC(C)=O)[C@@H]1C [RIFAMPIN] | 0.07 (≈ 0.0851 µM) | – | – | – | – | – | – | –
